In ChEMBL document CHEMBL3822431, “Hydroxychalcone inhibitors of Streptococcus mutans glucosyl transferases and biofilms as potential anticaries agents” (Bioorg Med Chem Lett, 2016):

Biological target: T1, Glucosyltransferase-I (Streptococcus mutans serotype c (strain ATCC 700610 / UA159)) (UniProt P08987)
T1 sequence (whole entry): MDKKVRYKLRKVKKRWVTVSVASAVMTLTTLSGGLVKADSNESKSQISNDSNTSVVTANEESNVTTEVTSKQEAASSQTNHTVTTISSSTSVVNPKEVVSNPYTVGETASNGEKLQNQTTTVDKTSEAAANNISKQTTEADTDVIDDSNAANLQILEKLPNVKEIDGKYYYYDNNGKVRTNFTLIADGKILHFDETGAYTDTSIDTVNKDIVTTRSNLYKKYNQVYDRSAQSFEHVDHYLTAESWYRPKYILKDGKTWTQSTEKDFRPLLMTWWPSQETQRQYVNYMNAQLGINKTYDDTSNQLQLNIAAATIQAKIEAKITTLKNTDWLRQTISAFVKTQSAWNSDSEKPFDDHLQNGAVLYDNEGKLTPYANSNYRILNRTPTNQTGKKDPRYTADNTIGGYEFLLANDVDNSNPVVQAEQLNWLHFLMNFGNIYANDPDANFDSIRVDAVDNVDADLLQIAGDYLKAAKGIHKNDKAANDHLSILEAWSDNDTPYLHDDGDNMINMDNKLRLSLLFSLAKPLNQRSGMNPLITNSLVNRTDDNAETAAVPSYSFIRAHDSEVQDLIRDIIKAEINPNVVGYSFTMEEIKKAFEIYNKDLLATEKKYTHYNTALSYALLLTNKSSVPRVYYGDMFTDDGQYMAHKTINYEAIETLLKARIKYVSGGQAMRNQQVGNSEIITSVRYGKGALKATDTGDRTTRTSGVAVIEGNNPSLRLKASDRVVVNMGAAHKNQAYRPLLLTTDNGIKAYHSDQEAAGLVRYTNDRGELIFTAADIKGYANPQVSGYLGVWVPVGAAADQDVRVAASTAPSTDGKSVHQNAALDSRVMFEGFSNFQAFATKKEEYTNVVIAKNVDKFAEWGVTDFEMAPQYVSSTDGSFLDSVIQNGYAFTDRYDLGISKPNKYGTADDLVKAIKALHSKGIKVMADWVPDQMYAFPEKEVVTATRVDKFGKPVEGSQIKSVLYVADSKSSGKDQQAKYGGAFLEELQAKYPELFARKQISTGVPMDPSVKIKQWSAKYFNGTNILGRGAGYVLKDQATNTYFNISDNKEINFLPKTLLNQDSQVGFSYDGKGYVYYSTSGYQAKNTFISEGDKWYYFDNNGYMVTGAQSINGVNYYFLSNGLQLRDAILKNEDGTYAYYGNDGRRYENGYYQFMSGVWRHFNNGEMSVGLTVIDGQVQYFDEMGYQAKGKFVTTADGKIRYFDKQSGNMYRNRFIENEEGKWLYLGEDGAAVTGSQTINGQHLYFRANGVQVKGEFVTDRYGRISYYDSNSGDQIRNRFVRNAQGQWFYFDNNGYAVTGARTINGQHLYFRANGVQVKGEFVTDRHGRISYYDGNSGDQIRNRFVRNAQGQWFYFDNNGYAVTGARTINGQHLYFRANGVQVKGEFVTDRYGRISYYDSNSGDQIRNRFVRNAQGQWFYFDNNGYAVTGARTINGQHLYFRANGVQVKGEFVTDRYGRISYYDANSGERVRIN
Experiment: Inhibition of Wild-type Streptococcus mutans UA159 glucosyltransferase B by zymography
Method in brief: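 S. mutans UA159 wild type co-incubated with compound at different concentrations; Gtfs concentrated from supernatants, separated by SDS-PAGE and assayed by zymography, glucan band intensity reflecting enzyme activity.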

SMILES: O=C(/C=C\c1ccc(O)cc1O)c1cccc(O)c1
- inhibition: Dose-dependent effect
